According to ChEMBL document CHEMBL6134793, “Synthesis and structure-activity study of the antimicrobial lipopeptide brevibacillin” (RSC Med Chem, 2024):
Values after ≈ are worked out from the molar mass of the structure shown. Active and inactive are the calls of the source. The calls are words filed in the database; no cut-off is given here.

Experiments:
Escherichia coli = assay: Antimicrobial activity against Escherichia coli ATCC 25922 assessed as growth inhibition by microdilution assay; format: functional
In short: (§1)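 Twofold serial microdilution of peptide (stocks 2 mg mL−1, diluted to 512 μg mL−1 in water with 10% DMSO) in strain medium, about 1 × 10^4 cfu per well. Media: TSB 20 h 37 °C (S. aureus, L. monocytogenes, B. subtilis, E. faecalis); LB 20 h 37 °C (P. aeruginosa, S. enterica, E. coli); Brucella 48 h 37 °C (C. coli). A595 read; MIC = lowest concentration with no visible growth; triplicate.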

Pseudomonas aeruginosa [1] = assay: Antimicrobial activity against Pseudomonas aeruginosa ATCC […] assessed as growth inhibition at 128 ug/ml by radial diffusion assay; format: functional, organism-based; details: dose 128.0 µg/ml
In short: (§2)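 Agar well diffusion. Overnight cultures inoculated at 1% into 0.75% soft agar (TSB for S. aureus, LB for P. aeruginosa). Each well received 80 μL of peptide at 128 μg mL−1 in water with 10% DMSO; 10% DMSO served as negative control. Inhibition zone diameter scored after strain-specific incubation.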

Campylobacter coli [2] = assay: Antimicrobial activity against Campylobacter coli ATCC 33559 assessed as growth inhibition by microdilution assay; format: functional; in short: as §1
Enterococcus faecalis = assay: Antimicrobial activity against Enterococcus faecalis ATCC 29212 assessed as growth inhibition by microdilution assay; format: functional; in short: as §1
[3] = Antimicrobial activity against Salmonella enterica serovar Newport ATCC 6962 assessed as growth inhibition by microdilution assay; format: functional, Salmonella enterica subsp. enterica serovar Newport; in short: as §1
[4] = Cytotoxicity against human Caco-2 cells assessed as inhibition of cell viability incubated for 48 hrs by Cell Titer GLO assay; format: toxicity, cell-based
In short: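 Caco-2 cells in DMEM with 10% FCS, seeded 25 000 per well, adhered overnight, then given peptide at 2–256 μg mL−1 in complete medium for 48 h at 37 °C, 5% CO2. Controls: cisplatin 125 μM; 0.1% DMSO medium. Viability by ATP luminescence (CellTiter-Glo) versus untreated cells; IC50 from dose–response; mean ± SEM of at least three independent experiments.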

Staphylococcus aureus [5] = assay: Antimicrobial activity against Staphylococcus aureus ATCC 6538 assessed as growth inhibition at 128 ug/ml by radial diffusion assay; format: functional, organism-based; details: dose 128.0 µg/ml; in short: as §2
Pseudomonas aeruginosa [6] = assay: Antimicrobial activity against Pseudomonas aeruginosa ATCC […] assessed as growth inhibition by microdilution assay; format: functional; in short: as §1
Staphylococcus aureus [7] = assay: Antimicrobial activity against Staphylococcus aureus ATCC 6538 assessed as growth inhibition by microdilution assay; format: functional; in short: as §1
Bacillus subtilis = assay: Antimicrobial activity against Bacillus subtilis ATCC 23957 assessed as growth inhibition by microdilution assay; format: functional; in short: as §1
Listeria monocytogenes = assay: Antimicrobial activity against Listeria monocytogenes ATCC 19111 assessed as growth inhibition by microdilution assay; format: functional; in short: as §1
Clostridium perfringens = assay: Antimicrobial activity against Clostridium perfringens ATCC 3628 assessed as growth inhibition by microdilution assay; format: functional
In short: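 Broth microdilution: twofold serial peptide dilutions in reinforced clostridial medium (RCM), seeded with about 1 × 10^4 cfu per well, incubated 20 h at 37 °C. Working solution 512 μg mL−1 made from a 2 mg mL−1 stock in water with 10% DMSO. Growth read as absorbance at 595 nm. MIC taken as the lowest concentration giving complete inhibition of visible growth; run in triplicate.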

[8] = Hemolytic activity in human erythrocytes at 128 to 256 ug/ml measured after 1 hr by absorbance based assay; format: toxicity, cell-based; details: erythrocyte, dose 128-256 µg/ml
In short: (§3)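 Washed human donor erythrocytes at 1% hematocrit in PBS pH 7.4 exposed to twofold peptide dilutions (final 2–256 μg mL−1, up to 1% DMSO) for 1 h at 37 °C. After centrifugation, supernatant A405 read. % hemolysis relative to PBS (0%) and 1% Triton X-100 (100%). Triplicate; mean ± SEM.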

Campylobacter coli [9] = assay: Bacteriostatic activity against Campylobacter coli ATCC 33559 measured after 48 hrs by microdilution assay; format: functional, organism-based
In short: (§4)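 MIC wells showing complete inhibition were sampled, 10 μL spread on agar and incubated 48 h under strain conditions; MBC = lowest concentration giving no growth on agar. MIC by broth microdilution (TSB 20 h 37 °C for S. aureus; Brucella 48 h 37 °C for C. coli). Triplicate.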

[10] = Hemolytic activity in human erythrocytes at 128 ug/ml measured after 1 hr by absorbance based assay relative to control; format: toxicity, cell-based, Erythrocyte; details: at 128 µg/mL, read-out: Activity; in short: as §3
[11] = Hemolytic activity in human erythrocytes at 256 ug/ml measured after 1 hr by absorbance based assay relative to control; format: toxicity, cell-based, Erythrocyte; details: at 256 µg/mL, read-out: Activity; in short: as §3
Staphylococcus aureus [12] = assay: Bactericidal activity against Staphylococcus aureus ATCC 6538 measured after 48 hrs by microdilution assay; format: functional, organism-based; in short: as §4
Campylobacter coli [13] = assay: Bacteriostatic activity against Campylobacter coli ATCC 33559 assessed as MBC/MIC ratio by microdilution assay; format: functional; in short: as §4
[14] = Hemolytic activity in human erythrocytes assessed as fold decrease at 256 ug/ml measured after 1 hr by absorbance based assay relative to brevibacillin; format: toxicity, cell-based; details: erythrocyte, dose 256 µg/ml; in short: as §3
Pseudomonas aeruginosa [15] = assay: Antimicrobial activity against Pseudomonas aeruginosa ATCC […] assessed as diameter of growth inhibition at 128 ug/ml by radial diffusion assay; format: functional; details: dose 128 µg/ml; in short: as §2
Staphylococcus aureus [16] = assay: Bacteriostatic activity against Staphylococcus aureus ATCC 6538 assessed as MBC/MIC ratio by microdilution assay; format: functional; in short: as §4
Staphylococcus aureus [17] = assay: Antimicrobial activity against Staphylococcus aureus ATCC 6538 assessed as diameter of growth inhibition at 128 ug/ml by radial diffusion assay; format: functional; details: dose 128 µg/ml; in short: as §2

Row | Compound | MIC (Escherichia coli) | growth inhibition (qualitative call) (Pseudomonas aeruginosa [1]) | MIC (Campylobacter coli [2]) | MIC (Enterococcus faecalis) | MIC [3] | IC50 at 48 h [4] | growth inhibition (qualitative call) (Staphylococcus aureus [5]) | MIC (Pseudomonas aeruginosa [6]) | MIC (Staphylococcus aureus [7]) | MIC (Bacillus subtilis) | MIC (Listeria monocytogenes) | MIC (Clostridium perfringens) | hemolysis at 1 h, 128 ug/ml [10] | hemolysis at 1 h, 256 ug/ml [11] | further results
1 | C/C=C(/NC(=O)[C@@H](O)[C@@H](C)CC)C(=O)N[C@@H](CC(C)C)C(=O)N[C@H](CCCN)C(=O)N[C@H](C(=O)N[C@H](C(=O)N[C@H](C(=O)N[C@H](CCCCN)C(=O)N[C@H](C(=O)N[C@H](C(=O)N[C@@H](CCCCN)C(=O)N[C@H](Cc1ccc(O)cc1)C(=O)N[C@@H](CC(C)C)C(=O)N[C@H](C(=O)O)C(C)C)C(C)C)C(C)C)C(C)C)[C@@H](C)CC)[C@@H](C)CC | > 128 µg/mL | inactive | 32 µg/mL | > 128 µg/mL | > 128 µg/mL | > 256 µg/mL | inactive | > 128 µg/mL | > 128 µg/mL | > 128 µg/mL | 128 µg/mL | > 128 µg/mL |  |  | Activity [8]: Non-toxic
2 | C/C=C(/NC(=O)[C@@H](O)[C@@H](C)CC)C(=O)N[C@@H](CC(C)C)C(=O)N[C@H](CCCN)C(=O)N[C@H](C(=O)N[C@H](C(=O)N[C@H](C(=O)N[C@H](CCCCN)C(=O)N[C@H](C(=O)N[C@H](C(=O)N[C@@H](CCCCN)C(=O)N[C@H](Cc1ccc(O)cc1)C(=O)N[C@@H](CC(C)C)C(=O)N[C@H](CO)C(C)C)C(C)C)C(C)C)C(C)C)[C@@H](C)CC)[C@@H](C)CC | 32 µg/mL | Active | 8 µg/mL | 4 µg/mL | 64 µg/mL | 10.9 µg/mL (≈ 6.88 µM) | Active | 1 µg/mL | 2 µg/mL | 1 µg/mL | 2 µg/mL | 4 µg/mL | 9.6% | 25.2% | Activity (Campylobacter coli [9]): Active; Activity (Staphylococcus aureus [12]): Active
3 | CC[C@@H](NC(=O)[C@@H](O)[C@@H](C)CC)C(=O)N[C@@H](CC(C)C)C(=O)N[C@H](CCCN)C(=O)N[C@H](C(=O)N[C@H](C(=O)N[C@H](C(=O)N[C@H](CCCCN)C(=O)N[C@H](C(=O)N[C@H](C(=O)N[C@@H](CCCCN)C(=O)N[C@H](Cc1ccc(O)cc1)C(=O)N[C@@H](CC(C)C)C(=O)N[C@H](CO)C(C)C)C(C)C)C(C)C)C(C)C)C(C)C)C(C)C | 64 µg/mL | Not active; Exhibited Small Decrease In Activity | 16 µg/mL | > 128 µg/mL | > 128 µg/mL | 32.4 µg/mL (≈ 20.8 µM) | Not active; Exhibited Small Decrease In Activity | 2 µg/mL | 2 µg/mL | 4 µg/mL | 4 µg/mL | 8 µg/mL | 1.2% | 4.2% | 
4 | CC[C@H](NC(=O)[C@@H](O)[C@@H](C)CC)C(=O)N[C@@H](CC(C)C)C(=O)N[C@H](CCCN)C(=O)N[C@H](C(=O)N[C@H](C(=O)N[C@H](C(=O)N[C@H](CCCCN)C(=O)N[C@H](C(=O)N[C@H](C(=O)N[C@@H](CCCCN)C(=O)N[C@H](Cc1ccc(O)cc1)C(=O)N[C@@H](CC(C)C)C(=O)N[C@H](CO)C(C)C)C(C)C)C(C)C)C(C)C)[C@@H](C)CC)[C@@H](C)CC | > 128 µg/mL | Not active; Exhibited Small Decrease In Activity | 4 µg/mL | 2 µg/mL | > 128 µg/mL | 10 µg/mL (≈ 6.3 µM) | Not active; Exhibited Small Decrease In Activity | 1 µg/mL | 1 µg/mL | 1 µg/mL | 0.5 µg/mL | 2 µg/mL | 15.5% | 58.7% | Ratio (Campylobacter coli [13]): 8
5 | C/C=C(/NC(=O)[C@@H](O)[C@@H](C)CC)C(=O)N[C@@H](CC(C)C)C(=O)N[C@H](CCCN)C(=O)N[C@H](C(=O)N[C@H](C(=O)N[C@H](C(=O)N[C@H](CCCCN)C(=O)N[C@H](C(=O)N[C@H](C(=O)N[C@@H](CCCCN)C(=O)N[C@H](Cc1ccc(O)cc1)C(=O)N[C@@H](CC(C)C)C(=O)N[C@H](C(N)=O)C(C)C)C(C)C)C(C)C)C(C)C)[C@@H](C)CC)[C@@H](C)CC | > 128 µg/mL | Not active; Exhibited Small Decrease In Activity | > 128 µg/mL | 16 µg/mL | > 128 µg/mL | 16.6 µg/mL (≈ 10.4 µM) | Not active; Exhibited Small Decrease In Activity | 4 µg/mL | 8 µg/mL | 4 µg/mL | 2 µg/mL | 16 µg/mL | 11.8% | 30.1% | 
6 | C/C=C(/NC(=O)[C@@H](O)[C@@H](C)CC)C(=O)N[C@@H](CC(C)C)C(=O)N[C@H](CCCN)C(=O)N[C@H](C(=O)N[C@H](C(=O)N[C@H](C(=O)N[C@H](CCCCN)C(=O)N[C@H](C(=O)N[C@H](C(=O)N[C@@H](CCCCN)C(=O)N[C@H](Cc1ccc(O)cc1)C(=O)N[C@@H](CC(C)C)C(=O)N[C@H](CO)C(C)C)C(C)C)C(C)C)C(C)C)C(C)C)C(C)C | 64 µg/mL |  | 32 µg/mL | 32 µg/mL | > 128 µg/mL | 87.5 µg/mL (≈ 56.2 µM) |  | 4 µg/mL | 4 µg/mL | 8 µg/mL | 4 µg/mL | 16 µg/mL | 0.65% |  | fold change (FC) [14]: 25; Activity (Pseudomonas aeruginosa [15]): 12 mm; Ratio (Staphylococcus aureus [16]): 8; Activity (Staphylococcus aureus [17]): 11 mm
